Positions count from the first letter of the chain named. Values joined by “and” are separate entries in the source; they are usually repeats but may differ in a detail not shown here. Equal entries are not always repeated.
Legend:
MalA R400H [1] = target: T1, MalA R400H (Saccharolobus solfataricus, UniProt D0KQM8, R400H); test: Differential scanning fluorimetry with inhibitors/NAC, MalA R400H; assay type: binding, Saccharolobus solfataricus 98/2
T1 sequence (D0KQM8 1-700 R400H): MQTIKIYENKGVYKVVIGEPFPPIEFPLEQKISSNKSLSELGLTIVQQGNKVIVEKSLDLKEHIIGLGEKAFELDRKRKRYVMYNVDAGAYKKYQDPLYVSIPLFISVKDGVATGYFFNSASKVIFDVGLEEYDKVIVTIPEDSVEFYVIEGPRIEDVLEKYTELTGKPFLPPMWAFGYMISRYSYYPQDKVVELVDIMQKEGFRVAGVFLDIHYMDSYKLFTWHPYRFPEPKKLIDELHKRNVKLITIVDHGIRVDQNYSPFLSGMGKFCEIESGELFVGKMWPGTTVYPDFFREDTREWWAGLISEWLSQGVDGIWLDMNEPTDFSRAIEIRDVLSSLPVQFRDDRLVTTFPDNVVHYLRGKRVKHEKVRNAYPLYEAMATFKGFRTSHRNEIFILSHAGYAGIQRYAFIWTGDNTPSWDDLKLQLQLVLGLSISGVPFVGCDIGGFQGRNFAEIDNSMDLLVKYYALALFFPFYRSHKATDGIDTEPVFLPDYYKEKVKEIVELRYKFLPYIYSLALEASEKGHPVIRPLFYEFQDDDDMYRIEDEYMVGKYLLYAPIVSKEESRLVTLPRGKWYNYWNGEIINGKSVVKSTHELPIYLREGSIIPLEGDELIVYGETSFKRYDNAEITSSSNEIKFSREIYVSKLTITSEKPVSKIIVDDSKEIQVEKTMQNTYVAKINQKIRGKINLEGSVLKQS
How it was run: (§1)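 His-tagged MalA (WT, R400G or R400H) was expressed in E. coli BL21(DE3) RIL, heat-fractionated at 70 °C and Ni-purified. Each enzyme ([…]) was mixed with SYPRO Orange in 0.2 M sodium citrate pH 5.0, sodium phosphate pH 7.0 or sodium borate pH 8.5, in triplicate. Held 10 min at 25 °C, scanned 25–95 °C ([…]), then held 10 min. Ligands: 1-DNJ or NB-DNJ 0.1/0.8 mM, acarbose 0.4/1.0 mM, NAC 10/30 mM. Tm fitted on normalised fluorescence; SD from […] replicates.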

MalA R400G [2] = target: T2, MalA R400G (Saccharolobus solfataricus, UniProt D0KQM8, R400G); test: Differential scanning fluorimetry with inhibitors/NAC, MalA R400G; assay type: binding, Saccharolobus solfataricus 98/2
T2 sequence (D0KQM8 1-700 R400G): T1 sequence (D0KQM8 1-700 R400H) with H400G
How it was run: as §1

MalA WT = target: T3, MalA WT (Saccharolobus solfataricus, UniProt D0KQM8); test: Differential scanning fluorimetry with inhibitors/NAC, MalA WT; assay type: binding, Saccharolobus solfataricus 98/2
T3 sequence (D0KQM8 1-700): T1 sequence (D0KQM8 1-700 R400H) with H400R
How it was run: as §1

MalA wild-type [3] = target: T4, MalA wild-type (Saccharolobus solfataricus, UniProt D0KQM8); test: IC50 determination on pNP-α-D-Glc, MalA wild-type; assay type: biochemical, Saccharolobus solfataricus 98/2
T4 sequence (D0KQM8 1-700): T1 sequence (D0KQM8 1-700 R400H) with H400R
How it was run: (§2)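 Standard assay: 10 mM pNP-α-D-Glc in 100 mM sodium citrate pH 5.0, 85 °C, 2 min. Enzyme per reaction: WT 0.9 µg, R400H 26 µg, R400G 45 µg. Stopped on ice with sodium carbonate pH 10.2; A420 read at room temperature. Inhibitor ranges: 1-DNJ up to 5 mM, acarbose up to 9 mM, NB-DNJ up to 1 mM.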

MalA R400H [4] = target: T1, MalA R400H; test: Inhibition kinetics; assay type: biochemical, Saccharolobus solfataricus 98/2
How it was run: (§3)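 Inhibition kinetics at 85 °C under the standard pNP-α-D-Glc assay (100 mM sodium citrate pH 5.0; stopped with sodium carbonate, A420). Enzyme per reaction: R400H 26 µg, R400G 45 µg, wild type 0.9 µg. Inhibitor ranges: 1-DNJ 0.02–25.0 µM, acarbose 10.0–500 µM, NB-DNJ 0.5–25.0 µM.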

MalA R400G [5] = target: T2, MalA R400G; test: Inhibition kinetics; assay type: biochemical, Saccharolobus solfataricus 98/2
How it was run: as §3

MalA R400H [6] = target: T1, MalA R400H; test: IC50 determination on pNP-α-D-Glc, MalA R400H; assay type: biochemical, Saccharolobus solfataricus 98/2
How it was run: as §2

recombinant GAA [7] = conditions: cited from earlier work
MalA R400G [8] = target: T2, MalA R400G; test: IC50 determination on pNP-α-D-Glc, MalA R400G; assay type: biochemical, Saccharolobus solfataricus 98/2
How it was run: as §2

MalA wild-type [9] = target: T4, MalA wild-type; test: Inhibition kinetics; assay type: biochemical, Saccharolobus solfataricus 98/2
recombinant GAA [10] = conditions: 10 mM NAC; cited from earlier work
α-glucosidase from rice = test: Differential scanning fluorimetry with NAC, α-glucosidase from rice; assay type: binding; conditions: GH31 GAA from rice, Figure S7
How it was run: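 Rice α-glucosidase (type V, 2.5 µg) in 0.2 M sodium borate pH 8.0 with SYPRO Orange, in triplicate, with NAC present. Thermal scan 25–95 °C in 1 °C increments every 0.5 min. Fluorescence normalised to each scan's maximum. Tm calculated per Niesen by curve fitting.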

[11] = Melting temperature of the enzymes by differential scanning fluorimetry; assay type: physicochemical; conditions: for Tm: DSF
How it was run: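 Recombinant human GAA (2.5 µg) with SYPRO Orange in 150 mM NaCl plus 50 mM sodium phosphate pH 7.4 or 50 mM sodium acetate, in triplicate. Scanned 25–95 °C in 1 °C increments every 1 min. Fluorescence normalised to each scan's maximum. Tm derived per Niesen by curve fitting.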

COS-7 cells = conditions: transiently expressed in COS-7 cells, substrate MU-α-D-Glc; cited from earlier work

Row | Compound | Tm MalA R400H (MalA R400H [1]; 0.1 mM inhibitor) [°C] | Tm MalA R400H (MalA R400H [1]; 0.8 mM inhibitor) [°C] | Tm MalA R400G (MalA R400G [2]; 0.1 mM inhibitor) [°C] | Tm MalA R400G (MalA R400G [2]; 0.8 mM inhibitor) [°C] | Tm MalA WT (MalA WT; 0.1 mM inhibitor) [°C] | Tm MalA WT (MalA WT; 0.8 mM inhibitor) [°C] | IC50 (MalA wild-type [3]) [µM] | Ki (MalA R400H [4]) [µM] | Ki (MalA R400G [5]) [µM] | IC50 (MalA R400H [6]) [µM] | IC50 (recombinant GAA [7]) [µM] | IC50 (MalA R400G [8]) [µM] | Ki (MalA wild-type [9]) [µM] | further results
1 | CCCCN1C[C@H](O)[C@@H](O)[C@H](O)[C@H]1CO [NB-DNJ, N-butyldeoxynojirimycin] | 64.7 ± 0.4 | 61.7 ± 0.1 | 65.6 ± 0.2 | 63.5 ± 0.1 | 86 ± 0.7 | 85.1 ± 0.6 | 1.7 ± 0.2 | 0.7 | 0.13 | 5.7 ± 0.21 | 158 | 55 ± 6.62 | 0.13 | Ki fold higher than WT (MalA R400H [4]; R400H vs MalA WT): 5.4 fold
2 | C[C@H]1O[C@H](O[C@H]2[C@H](O)[C@@H](O)[C@@H](O[C@H]3[C@H](O)[C@@H](O)C(O)O[C@@H]3CO)O[C@@H]2CO)[C@H](O)[C@@H](O)[C@@H]1N[C@H]1C=C(CO)[C@@H](O)[C@H](O)[C@H]1O (some centres unmarked) [Acarbose, acarbose] | – | – | – | – | – | – | 20.2 ± 0.9 | 72 | 23 | 830 ± 91.5 | – | 912 ± 67.5 | 0.98 | Tm MalA R400H (MalA R400H [1]; 0.4 mM inhibitor): 64.2 ± 0.1 °C; Tm MalA R400H (MalA R400H [1]; 1.0 mM inhibitor): 64.2 ± 0.2 °C; Tm MalA R400G (MalA R400G [2]; 0.4 mM inhibitor): 65 ± 0.04 °C; Tm MalA R400G (MalA R400G [2]; 1.0 mM inhibitor): 65 ± 0.1 °C; Tm MalA WT (MalA WT; 0.4 mM inhibitor): 79.1 ± 0.9 °C; ΔTm (MalA WT; 0.4 mM inhibitor, vs no inhibitor): +2.0 °C; Tm MalA WT (MalA WT; 1.0 mM inhibitor): 79.8 ± 0.7 °C
3 | CC(=O)N[C@@H](CS)C(=O)O [NAC, N-acetylcysteine] | – | – | – | – | – | – | – | – | – | – | – | – | – | Tm MalA R400H (MalA R400H [1]; 10 mM NAC): 64.9 ± 0.03 °C; Tm MalA R400H (MalA R400H [1]; 30 mM NAC): 67.7 ± 0.13 °C; Tm MalA R400G (MalA R400G [2]; 10 mM NAC): 65.5 ± 0.04 °C; Tm MalA R400G (MalA R400G [2]; 30 mM NAC): 67.3 ± 0.11 °C; Tm MalA WT (MalA WT; 10 mM NAC): 75.8 ± 0.86 °C; Tm MalA WT (MalA WT; 30 mM NAC): 79.6 ± 0.54 °C; increase of Tm (recombinant GAA [10]): 10.5 ± 0.5 °C and 10.5 °C; stabilising effect (α-glucosidase from rice): no stabilising effect
4 | OC[C@H]1NC[C@H](O)[C@@H](O)[C@@H]1O [1-DNJ, 1-deoxynojirimycin] | 65.5 ± 0.2 | 64.1 ± 0.1 | 66.4 ± 0.2 | 67.5 ± 0.3 | 84.1 ± 0.5 | 87.1 ± 0.3 | 0.1 ± 0.01 | 2.2 | 1.4 | 30 ± 2.3 | 20 | 224 ± 41 | 0.009 | –
5 | recombinant GAA: recombinant human lysosomal acid α-glucosidase | – | – | – | – | – | – | – | – | – | – | – | – | – | Tm ([11]; pH 4.0): 53.7 ± 0.2 °C; Tm ([11]; pH 7.4): 47.9 ± 0.7 °C; Tm difference, less than MalA WT at pH 8.5 ([11]; GAA at pH 4.0): 23.3 °C; Tm difference, less than MalA WT at pH 8.5 ([11]; GAA at pH 7.4): 29.1 °C
6 | R600H: pathogenic human GAA mutant transiently expressed in COS-7 cells | – | – | – | – | – | – | – | – | – | – | – | – | – | activity compared to GAA wild-type (COS-7 cells): less than 2%

Source: paper PMC11864002 (Journal of Enzyme Inhibition and Medicinal Chemistry, 2025)
